Laboratory results taken from ChEMBL document CHEMBL3994612, “Novel 4-(4-substituted amidobenzyl)furan-2(5H)-one derivatives as topoisomerase I inhibitors” (Eur J Med Chem, 2017).
The source made the active and inactive calls. No cut-off for these calls is given here.

Columns and labels:
A549 = test: Cytotoxicity against human A549 cells assessed as reduction in cell viability after 48 hrs by MTT assay; format: functional, cell-based; settings: A549, 48 h
Outline: (§1)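 MCF-7, HeLa and A549 cells seeded at 3.5 × 10^3 per well in medium with 10% FBS and left overnight. Medium then replaced with fresh medium holding a range of compound concentrations for 48 h. MTT (5 mg/mL) added, 4 h at 37 °C. Formazan dissolved in DMSO, absorbance read at 570 nm. Triplicate wells per dose; IC50 derived.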

HeLa = test: Cytotoxicity against human HeLa cells assessed as reduction in cell viability after 48 hrs by MTT assay; format: functional, cell-based; outline: as §1
MCF7 = test: Cytotoxicity against human MCF7 cells assessed as reduction in cell viability after 48 hrs by MTT assay; format: functional, cell-based; settings: MCF7, 48 h; outline: as §1
[1] = molecular target: T1, DNA topoisomerase 1 (Homo sapiens) (UniProt P11387); test: Inhibition of recombinant human topoisomerase-1 assessed as reduction in relaxation of supercoiled pBR322 DNA substrate at 100 uM after 30 mins by ethidium bromide staining based agarose gel electrophoresis relative to control
T1 sequence (whole entry): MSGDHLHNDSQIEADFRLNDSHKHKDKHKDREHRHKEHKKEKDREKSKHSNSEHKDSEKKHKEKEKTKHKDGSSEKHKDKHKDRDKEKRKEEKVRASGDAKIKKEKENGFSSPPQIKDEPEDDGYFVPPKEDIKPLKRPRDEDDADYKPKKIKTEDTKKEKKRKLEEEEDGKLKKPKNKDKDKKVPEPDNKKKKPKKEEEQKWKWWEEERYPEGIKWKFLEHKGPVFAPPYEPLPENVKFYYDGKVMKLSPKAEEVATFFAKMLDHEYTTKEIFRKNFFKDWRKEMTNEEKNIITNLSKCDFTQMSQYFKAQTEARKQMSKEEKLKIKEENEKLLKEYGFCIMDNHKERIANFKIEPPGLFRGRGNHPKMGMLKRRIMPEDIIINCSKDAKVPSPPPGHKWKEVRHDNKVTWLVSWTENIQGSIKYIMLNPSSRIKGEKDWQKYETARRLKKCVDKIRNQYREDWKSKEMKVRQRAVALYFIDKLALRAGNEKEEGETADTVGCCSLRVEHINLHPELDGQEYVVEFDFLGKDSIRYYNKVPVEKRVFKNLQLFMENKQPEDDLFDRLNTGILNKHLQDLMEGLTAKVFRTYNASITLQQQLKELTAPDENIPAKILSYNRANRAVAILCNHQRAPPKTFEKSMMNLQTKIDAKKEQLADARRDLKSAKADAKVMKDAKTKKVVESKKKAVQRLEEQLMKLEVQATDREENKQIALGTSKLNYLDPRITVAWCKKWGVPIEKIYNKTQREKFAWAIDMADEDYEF
Outline: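 pBR322 DNA (0.1 µg) and recombinant human Topo I (0.2 units) incubated ± compound 30 min at 37 °C in supplier's Topo I buffer; compounds from DMSO stocks. Stopped with bromophenol blue/xylene cyanol/glycerol dye. Read-out: 1% agarose in 1× TAE, 100 V for 30 min, EB stain (0.5 µg/mL). Percent inhibition from gray-scale band analysis; camptothecin positive control.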

[2] = molecular target: T1, DNA topoisomerase 1 (Homo sapiens); test: Inhibition of recombinant human topoisomerase-1 assessed as DNA insertion by measuring drug-DNA-enzyme ternary complex formation up to 25 uM using supercoiled pBR322 DNA substrate after 30 mins by ethidium bromide staining based agarose gel electrophoresis
Outline: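 Supercoiled pBR322 DNA (0.1 µg) preincubated with compound 10 min at 25 °C, then excess Topo I (4 units) added, 30 min at 37 °C in 20 µL Tris-HCl pH 7.5 buffer with MgCl2, KCl, EDTA, DTT, BSA. Run on 1% agarose in TAE 40 min, EB post-stained, UV-imaged. Unwinding read as supercoiled retained versus relaxed.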

[3] = molecular target: T1, DNA topoisomerase 1 (Homo sapiens); test: Inhibition of recombinant human topoisomerase-1 assessed as DNA insertion by measuring drug-DNA-enzyme ternary complex formation up to 100 uM using supercoiled pBR322 DNA substrate after 30 mins by ethidium bromide staining based agarose gel electrophoresis
Outline: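 Supercoiled pBR322 DNA (0.1 µg) in Topo I buffer (50 mM Tris-HCl pH 7.5, 10 mM MgCl2, 50 mM KCl, 0.1 mM EDTA, 0.5 mM DTT, BSA) pre-incubated with compound 10 min at 25 °C. Excess Topo I (4 units) then added, 30 min at 37 °C. Read-out: 1% agarose/TAE electrophoresis, EB staining, UV imaging. Ethidium bromide positive control; camptothecin negative control.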

[4] = molecular target: T1, DNA topoisomerase 1 (Homo sapiens); test: Inhibition of recombinant human topoisomerase-1 assessed as interference in DNA binding to enzyme by measuring reduction in enzyme-DNA complex using supercoiled pBR322 DNA substrate preincubated for 20 mins followed by substrate addition measured after 3 mins by electrophoretic mobility shift assay
[5] = molecular target: T1, DNA topoisomerase 1 (Homo sapiens); test: Poison activity at recombinant human topoisomerase-1 assessed as stabilization of DNA-enzyme cleavage complex by measuring increase in linear DNA using supercoiled pBR322 DNA substrate after 30 mins by ethidium bromide staining based agarose gel electrophoresis

SMILES	IC50 (A549)	IC50 (HeLa)	IC50 (MCF7)	inhibition [1]	inhibition [2]	inhibition [3]	inhibition [4]	Activity [5]
Cc1ccc(CC(=O)Nc2ccc(CC3=CC(=O)OC3)cc2)cc1	41.4 µM	> 50 µM	49.2 µM	19.4%	–	–	–	–
CC[n+]1c(-c2ccccc2)c2cc(N)ccc2c2ccc(N)cc21	–	–	–	–	Active	–	–	–
C=C1OC(=O)C=C1Cc1ccc(NC(=O)Cc2ccccc2)cc1	39 µM	> 50 µM	> 50 µM	28.5%	–	inactive	–	–
O=C(/C=C/c1ccccc1F)Nc1ccc(CC2=CC(=O)OC2)cc1	40 µM	45.8 µM	> 50 µM	11.7%	–	–	–	–
C=C1OC(=O)C=C1Cc1ccc(NC(=O)Cc2ccc(C(F)(F)F)cc2)cc1	42.9 µM	39.7 µM	39.8 µM	34.9%	–	inactive	–	–
C=C1OC(=O)C=C1Cc1ccc(NC(=O)Cc2ccc(F)cc2)cc1	22.8 µM	16.2 µM	16 µM	43.3%	–	inactive	–	–
C=C1OC(=O)C=C1Cc1ccc(NC(=O)Cc2ccc(Cl)cc2)cc1	37.6 µM	35.5 µM	37.4 µM	30.3%	–	inactive	–	–
C=C1OC(=O)C=C1Cc1ccc(NC(=O)Cc2ccccc2C(F)(F)F)cc1	37.5 µM	37.5 µM	48.7 µM	32.3%	–	inactive	–	–
C=C1OC(=O)C=C1Cc1ccc(NC(=O)Cc2cccc(C(F)(F)F)c2)cc1	6.69 µM	8.63 µM	6.15 µM	41.9%	–	inactive	–	–
C=C1OC(=O)C=C1Cc1ccc(NC(=O)/C=C/c2ccccc2)cc1	14.8 µM	7.34 µM	9.49 µM	48.6%	–	inactive	–	–
O=C(Cc1ccc(C(F)(F)F)cc1)Nc1ccc(CC2=CC(=O)OC2)cc1	45.8 µM	48.8 µM	46.4 µM	11%	–	–	–	–
CC[C@@]1(O)C(=O)OCc2c1cc1n(c2=O)Cc2cc3ccccc3nc2-1 [CAMPTOTHECIN]	0.24 µM	60 µM	71.3 µM	–	–	–	–	–
C=C1OC(=O)C=C1Cc1ccc(NC(=O)Cc2ccccc2Cl)cc1	48.8 µM	42.6 µM	40.9 µM	21.3%	–	inactive	–	–
C=C1OC(=O)C=C1Cc1ccc(NC(=O)/C=C/c2ccc(F)cc2)cc1	3.46 µM	2.77 µM	4.43 µM	94%	–	inactive	Dose-dependent effect	Dose-dependent effect
C=C1OC(=O)C=C1Cc1ccc(NC(=O)/C=C/c2ccccc2F)cc1	7.41 µM	6.93 µM	13.8 µM	44.6%	–	inactive	–	–
O=C(Cc1ccccc1C(F)(F)F)Nc1ccc(CC2=CC(=O)OC2)cc1	48.9 µM	44.6 µM	43.8 µM	20.3%	–	–	–	–
C=C1OC(=O)C=C1Cc1ccc(NC(=O)Cc2ccc(C)cc2)cc1	7.79 µM	7.12 µM	3.94 µM	47.9%	–	inactive	–	–
C=C1OC(=O)C=C1Cc1ccc(NC(=O)Cc2ccccc2F)cc1	32 µM	40.5 µM	48.3 µM	32.8%	–	inactive	–	–
O=C(Cc1cccc(C(F)(F)F)c1)Nc1ccc(CC2=CC(=O)OC2)cc1	> 50 µM	44 µM	40.1 µM	12.3%	–	–	–	–
C=C1OC(=O)C=C1Cc1ccc(NC(=O)Cc2cccc(Cl)c2)cc1	41 µM	45.8 µM	42.9 µM	22.5%	–	inactive	–	–
C=C1OC(=O)C=C1Cc1ccc(NC(=O)/C=C/c2cccc(F)c2)cc1	35.2 µM	30.2 µM	39 µM	34.5%	–	inactive	–	–
O=C(/C=C/c1cccc(F)c1)Nc1ccc(CC2=CC(=O)OC2)cc1	> 50 µM	49 µM	39 µM	13.1%	–	–	–	–
C=C1OC(=O)C=C1Cc1ccc(NC(=O)c2ccccc2)cc1	49.8 µM	48.3 µM	> 50 µM	28.7%	–	inactive	–	–
O=C(/C=C/c1ccc(F)cc1)Nc1ccc(CC2=CC(=O)OC2)cc1	41.8 µM	> 50 µM	47.9 µM	12.1%	–	–	–	–
